Compounds with a hit are over-represented: about 1.8% of the library has one in this group of screens.
TDP2 absorb: blocks human TDP2 phosphodiesterase activity | O95551 | recombinant TDP2, T5PNP hydrolysis, p-nitrophenol absorbance 415 nm | inhibition, % at 12.8 µM | 370,000 tested, 0.34% active | AID 720702;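 active means inhibition above the mean of all tested compounds plus 3 SD, set per campaign, cut at about 25% in these data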;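 further: 0% = DMSO with enzyme and 100% = buffer with substrate but no TDP2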
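test system = human TDP2 enzyme | input = TDP2 enzyme at 120 nM final | medium = 50 mM Tris-HCl pH 7.5 with Mg2+, KCl, DTT, BSA | also added = T5PNP substrate, 5 mM | times = 2 h at 37 °C | technique = epi absorbance | benchmarks = high control without enzyme, low control DMSO plus TDP2 | replication = each compound tested once, singlicate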
Apaf1 inhib: inhibitors of human Apaf-1 apoptosome. O14727. reconstituted apoptosome caspase-3 activity, DEVD-Rh110 fluorescence. inhibition, % at 20 µM. 330,000 tested, 0.71% active; active means inhibition of at least 40% at 20 µM;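 further: plate controls were DMSO wells for no effect and DEVD-CHO caspase inhibitor wells for full effect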
Target sequence (O14727 whole entry, looked up): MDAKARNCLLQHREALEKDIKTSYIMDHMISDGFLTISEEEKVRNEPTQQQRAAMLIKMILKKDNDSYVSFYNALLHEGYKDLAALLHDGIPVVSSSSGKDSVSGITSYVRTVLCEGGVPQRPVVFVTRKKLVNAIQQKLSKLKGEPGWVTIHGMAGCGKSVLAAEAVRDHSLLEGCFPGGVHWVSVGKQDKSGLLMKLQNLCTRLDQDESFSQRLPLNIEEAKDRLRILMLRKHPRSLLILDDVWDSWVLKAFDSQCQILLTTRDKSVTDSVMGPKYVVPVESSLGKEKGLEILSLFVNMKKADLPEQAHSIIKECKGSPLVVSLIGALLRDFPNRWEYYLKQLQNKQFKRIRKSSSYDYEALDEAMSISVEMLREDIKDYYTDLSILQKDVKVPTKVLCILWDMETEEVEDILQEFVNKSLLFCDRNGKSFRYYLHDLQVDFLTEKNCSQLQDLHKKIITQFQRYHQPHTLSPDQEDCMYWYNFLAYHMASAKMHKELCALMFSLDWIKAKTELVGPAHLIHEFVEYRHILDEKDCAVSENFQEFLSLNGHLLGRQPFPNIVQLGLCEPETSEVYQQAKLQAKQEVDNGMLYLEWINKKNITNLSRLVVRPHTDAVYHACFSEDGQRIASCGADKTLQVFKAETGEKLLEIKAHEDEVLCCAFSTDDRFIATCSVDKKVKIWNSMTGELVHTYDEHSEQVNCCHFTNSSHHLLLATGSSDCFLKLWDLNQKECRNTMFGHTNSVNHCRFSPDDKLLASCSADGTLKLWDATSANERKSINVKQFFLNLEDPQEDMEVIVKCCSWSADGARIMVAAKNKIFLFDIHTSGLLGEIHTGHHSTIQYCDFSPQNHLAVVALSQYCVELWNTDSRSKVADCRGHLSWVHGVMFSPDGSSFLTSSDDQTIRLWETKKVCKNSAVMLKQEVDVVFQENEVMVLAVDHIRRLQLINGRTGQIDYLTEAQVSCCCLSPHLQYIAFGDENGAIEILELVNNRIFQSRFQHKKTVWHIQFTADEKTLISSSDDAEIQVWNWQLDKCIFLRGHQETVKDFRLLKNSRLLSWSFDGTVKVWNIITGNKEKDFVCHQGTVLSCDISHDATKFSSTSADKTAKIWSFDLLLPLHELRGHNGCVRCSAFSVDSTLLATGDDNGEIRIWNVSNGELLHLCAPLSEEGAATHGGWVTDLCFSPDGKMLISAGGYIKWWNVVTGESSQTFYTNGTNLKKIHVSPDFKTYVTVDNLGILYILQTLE
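Material: reconstituted apoptosome with Apaf-1, cytochrome c, caspase-9, procaspase-3, dATP / Buffer or medium: pH 7.5 Hepes buffer with CHAPS, BSA, DTT / Also added: cytochrome c with DEVD-Rh110 / Schedule: compound with Apaf-1, dATP, procaspase-3 30 min, then 50 min reaction, room temperature / Technique: rhodamine 110 fluorescence at Ex 480/Em 540 nm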
GSTO1 inh: GSTO1 inhibition, counter-screen for RBBP9 inhibitors; recombinant GSTO1, activity-based probe fluorescence polarization; inhibition, % at 5.96 µM; P78417; 300,000 tested, 1.1% active;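 active means inhibition above the campaign mean inhibition plus 3 SD, cut at about 35% in these data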;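 further: 0% = GSTO1-1 with DMSO and 100% = wells lacking GSTO1-1 enzyme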
Fh CTSL1 inh: blocks F. hepatica cathepsin L1 in PFM18AAP counter-screen. inhibition, % at 5.96 µM. AID 1906. recombinant F. hepatica cathepsin L1, Z-Leu-Arg-MCA fluorescence. 300,000 tested, 0.49% active;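 active means inhibition above the mean of all tested compounds plus 3 SD, set per screening campaign, cut at about 17% in these data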;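 further: 0% = plate median of test compound wells and 100% = 1 µM Z-Phe-Ala-diazomethylketone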
PAD4 inh: inhibitors of human PAD4 | inhibition, % at 6.36 µM | recombinant PAD4, RCA probe fluorescence polarization | 330,000 tested, 0.41% active;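 active means percent inhibition above a cutoff equal to the mean of all tested compounds plus 3 SD, cut at about 15% in these data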;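 further: 0% = PAD4 with RCA probe and DMSO and 100% = probe without PAD4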
Apaf-1 inh conf: Apaf-1 inhibition, single-dose confirmed; shares compounds with Apaf1 inhib; reconstituted apoptosome, caspase-3 DEVD-Rh110 fluorescence; inhibition, % at 20 µM; 1,800 tested, 25% active;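 active means mean inhibition of at least 40% at 20 µM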;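 further: plate controls were DMSO wells for no effect and DEVD-CHO caspase inhibitor control wells for full effect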
Rh110 interf inh: counter-screen for Apaf-1 inhibitors: fluorescence interference | AID 504615 | shares compounds with Apaf1 inhib | 1,800 tested, under 10 active | activation (fluorescence interference), % at 20 µM | Rh110 fluorescence interference, quenched caspase reaction;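 active means signal rise of 40% or more at 20 µM, treated as a fluorescence artifact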
Fluor interf inh: counter-screen for Apaf-1 inhibitors: fluorescence interference, dose response. fluorescence interference counterscreen, Apaf-1 assay format. 460 tested, under 10 active. shares compounds with Apaf1 inhib. IC50, µM. AID 588538; call rule not given here
The depositor's hits bear a star.

Results for CCCCCCCCCCOC(=O)Cn1c(COc2ccccc2OC)[n+](C)c2ccccc21 ?
TDP2 absorb: -0.9; Apaf1 inhib: 71.2*; GSTO1 inh: 4.8; Fh CTSL1 inh: 5.1; PAD4 inh: 10.9; Apaf-1 inh conf: 64.8*; Rh110 interf inh: 33.9; Fluor interf inh: >100

What do the screens show for `CO[C@H]1C=CO[C@@]2(C)Oc3c(C)c(O)c4c(O)c(c(C=NN5CCN(C6CCCC6)CC5)c(O)c4c3C2=O)NC(=O)C(C)=CC=C[C@H](C)[C@H](O)[C@@H](C)[C@@H](O)[C@@H](C)[C@H](OC(C)=O)[C@@H]1C`?
Apaf1 inhib: 19.1

Results for CC[C@@H](C)[C@@H]1CN([C@@H](CN2CCC[C@H]2CN2C(N)=NC[C@H]2C(C)C)C(C)C)C(=N)N1CCc1ccc(Cl)c(Cl)c1 ?
Apaf1 inhib: 51.0*; PAD4 inh: 2.8; Apaf-1 inh conf: 15.8; Rh110 interf inh: 6.0

How did O=C1Nc2ccc(S(=O)(=O)NCc3ccco3)c3cccc1c23 do in these assays?
TDP2 absorb: -5.2; Apaf1 inhib: 49.5*; GSTO1 inh: -18.4; Fh CTSL1 inh: -0.8; PAD4 inh: -5.1; Apaf-1 inh conf: 22.0; Rh110 interf inh: 16.7

How did CCC(=O)NC1=C(Cl)C(=O)C(NC(=O)CC)=C(Cl)C1=O do in these assays?
TDP2 absorb: 7.8; Apaf1 inhib: 70.7*; Apaf-1 inh conf: 10.7; Rh110 interf inh: 1.2

How did CCN(CC(=O)Nc1c(F)cccc1F)C(=O)CNC(=O)c1ccc2c(c1)OCO2 do in these assays?
TDP2 absorb: 0.0; Apaf1 inhib: 53.2*; GSTO1 inh: 0.5; Fh CTSL1 inh: -1.2; PAD4 inh: -0.5; Apaf-1 inh conf: 30.7; Rh110 interf inh: 1.8

How did Cc1ccc(NC(=S)Nc2cccc3cnccc23)cc1C do in these assays?
TDP2 absorb: 11.5; Apaf1 inhib: 53.4*; GSTO1 inh: 29.8; Fh CTSL1 inh: -3.2; PAD4 inh: -4.8; Apaf-1 inh conf: 23.3; Rh110 interf inh: 10.7

How did CC[C@@H](C)[C@@H]1CN([C@@H](C)CN2CCC[C@H]2CN2C(N)=NC[C@@H]2Cc2ccccc2)C(=N)N1CCc1ccc(Cl)c(Cl)c1 do in these assays?
Apaf1 inhib: 70.7*; PAD4 inh: 2.2; Apaf-1 inh conf: 5.8; Rh110 interf inh: 6.2

What do the screens show for `COC(=O)C1=C(C)N(Cc2cccc(C(F)(F)F)c2)C(=NCc2cc(OC)c(OC)c(OC)c2)NC1c1ccccc1` (stereo not given)?
TDP2 absorb: -8.5

How did COc1ccccc1NC(=O)Cc1cccc2ccccc12 do in these assays?
TDP2 absorb: -3.6; Apaf1 inhib: 11.8; GSTO1 inh: 0.5; Fh CTSL1 inh: 7.6; PAD4 inh: -4.0

How did CCOC(=O)[C@@]12CCC3=C1N(CCC3)C(=O)[C@H](CC(=O)NCC1CCCCC1)C2 do in these assays?
TDP2 absorb: -5.8

Results for CC[n+]1c(/C=C/Nc2ccccc2)sc2ccccc21 ?
TDP2 absorb: 5.4; Apaf1 inhib: 13.1; GSTO1 inh: -17.2; Fh CTSL1 inh: 2.8; PAD4 inh: -48.4

What do the screens show for `O=C1CCCc2c1sc1nc3n(c(=O)c21)CCCCC3`?
TDP2 absorb: 8.4; Apaf1 inhib: -2.8; GSTO1 inh: -2.5; Fh CTSL1 inh: -1.4; PAD4 inh: 0.1

How did CN(C)CCCNc1cc(C(C)(C)C)nc2c(-c3ccc(Cl)cc3)cnn12 do in these assays?
TDP2 absorb: -3.5; Apaf1 inhib: 58.3*; GSTO1 inh: 12.3; Fh CTSL1 inh: 6.7; PAD4 inh: 6.6; Apaf-1 inh conf: 38.1; Rh110 interf inh: 25.4

Results for Cc1[nH]n(-c2ccccc2)c(=O)c1N=Nc1cccc(S(=O)(=O)N2CCOCC2)c1 ?
TDP2 absorb: 2.1; Apaf1 inhib: 45.7*; GSTO1 inh: 5.9; Fh CTSL1 inh: -6.0; PAD4 inh: -2.2; Apaf-1 inh conf: 8.8; Rh110 interf inh: 2.2

How did CCN(CC)C(=O)CP(=O)(c1ccccc1)c1ccccc1 do in these assays?
TDP2 absorb: 4.0; Apaf1 inhib: -3.7; GSTO1 inh: 1.5; Fh CTSL1 inh: 4.7; PAD4 inh: -4.0

How did COc1ccc(C(CNC(=O)COc2ccc(-c3ccccc3)cc2)N2CCOCC2)cc1 (stereo not given) do in these assays?
TDP2 absorb: -10.6; Apaf1 inhib: 2.9; GSTO1 inh: -5.7; Fh CTSL1 inh: -1.9; PAD4 inh: 3.4

Results for Cn1c(Cc2ccccc2)n[nH]c1=S ?
TDP2 absorb: -13.2; Apaf1 inhib: 41.5*; GSTO1 inh: -0.1; Fh CTSL1 inh: -0.7; PAD4 inh: 2.9; Apaf-1 inh conf: 2.2; Rh110 interf inh: 2.5

What do the screens show for `COC(=O)C1=C(C)N(C)C(=NCc2ccc(OC)cc2)NC1c1cccc(F)c1` (stereo not given)?
TDP2 absorb: 6.7

Results for O=c1cc(N/N=C/c2ccccc2)[nH]c(=O)[nH]1 ?
TDP2 absorb: 0.0; Apaf1 inhib: 68.2*; GSTO1 inh: 21.6; Fh CTSL1 inh: 6.4; PAD4 inh: -14.9; Apaf-1 inh conf: 43.1*; Rh110 interf inh: 7.6; Fluor interf inh: >100

Results for Cc1ccc(-n2nc3ccc(N)cc3n2)cc1C ?
TDP2 absorb: 24.0; Apaf1 inhib: 79.8*; GSTO1 inh: 33.5; Fh CTSL1 inh: 10.1; PAD4 inh: 2.6; Apaf-1 inh conf: 29.2; Rh110 interf inh: 1.4

Results for O=C(C1CCC(C(=O)N2CCc3ccccc32)CC1)N1CCc2ccccc21 (stereo not given) ?
TDP2 absorb: -9.2; Apaf1 inhib: 27.0; GSTO1 inh: 2.6; Fh CTSL1 inh: 0.6; PAD4 inh: 1.3

Results for COc1cc2sc(-c3ccccc3OC)c(-c3ccc(OCCN4CCCCC4)cc3)c2cc1OC ?
TDP2 absorb: -10.6; Apaf1 inhib: 65.7*; PAD4 inh: 0.8; Apaf-1 inh conf: 25.3; Rh110 interf inh: 12.3

How did CCCN1CCCCC(NC(C)=O)C1=O (stereo not given) do in these assays?
TDP2 absorb: 3.0

How did C=CCN1C(C(=O)OC)CN(Cc2cn(CCC3OCCO3)nn2)CCS1(=O)=O (stereo not given) do in these assays?
TDP2 absorb: -0.7

How did COC(=O)CCC(=O)OC1(C)C(=O)C2=CN(Cc3ccco3)C(c3ccc(OC)cc3)=CC2=C(Br)C1=O (stereo not given) do in these assays?
Apaf1 inhib: 7.6; GSTO1 inh: 6.1; Fh CTSL1 inh: -25.1; PAD4 inh: -17.5

What do the screens show for `O=C1Cc2cc(S(=O)(=O)N3CCCCC3)ccc2N1`?
TDP2 absorb: 15.0; Apaf1 inhib: 8.7; GSTO1 inh: 3.4; Fh CTSL1 inh: -1.4; PAD4 inh: -2.5

Screening results from PubChem BioAssay.
